Assay results reported in ChEMBL document CHEMBL4513216, “Probing the Open Global Health Chemical Diversity Library for Multistage-Active Starting Points for Next-Generation Antimalarials” (ACS Infect Dis, 2020).

Assay: Toxicity liver stage against HepG2, at 10uM
Assay type: cell-based
Parameters: test concentration 10 uM, cell line HepG2-A16-CD81EGFP
Conditions: human, HepG2-A16-CD81EGFP cells; read-out: INHIBITION
Summary of the method: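 Uninfected HepG2-A16-CD81EGFP cells, 3 × 10^3 per well, 1536-well, plated on prespotted compound at 10 μM final, parasite-free screening media added to match infected plates; puromycin 10 μM positive, DMSO 0.5% negative; run in parallel with 48 h PbLuc assay at 37 °C, 5% CO2; viability by CellTiter-Glo luminescence, normalized to controls.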

Row | Structure (SMILES) | cytotoxicity at 10 µM
1 | Cc1cnn(CC2CN(CCc3ccncc3)CCO2)c1 (stereo not given) | -13.6%
2 | CO[C@@H]1CC[C@H]2[C@H]1OCCN2C(=O)c1nn(C)c2ccccc12 | 1.31%
3 | Cc1nc(CN2CCO[C@@H]3CN(C(=O)CN(C)C)CC[C@@H]3C2)cs1 | -0.587%
4 | Cn1ccnc1-c1ccc(NCC2COc3ccccc3O2)nn1 (stereo not given) | 3.31%
5 | C[C@@H]1CN(C(=O)c2nc3ccc(Cl)cn3c2-c2ncc[nH]2)C[C@H](C)O1 | -6.01%
6 | CCn1nc(CC(C)C)cc1C(=O)N1CCN([C@H]2CCCC[C@@H]2O)CC1 | -6.98%
7 | Cc1cc(C2CCC2)nc(N2CC(n3cccn3)C2)n1 | -3.59%
8 | Cc1noc(C)c1CN1C[C@@H](NC(=O)N(C)C)[C@H](C(C)C)C1 | 5.35%
9 | Cc1cc(C(=O)N2CCc3ncnc(N4CCSCC4)c3CC2)[nH]n1 | -6.98%
10 | COc1ccc2[nH]nc(CN3CCC(C(C)N(C)C)CC3)c2c1 (stereo not given) | -1.45%
11 | COc1ccccc1C1CNC(=O)c2nc(-c3c(C)n[nH]c3C)[nH]c2C1 (stereo not given) | -8%
12 | N[C@@H]1CC[C@H](C(=O)NCCc2nc(-c3ccccc3)cs2)C1 | -11.3%
13 | COc1ccc(OCc2cc(C(=O)N3CCOCC3)n[nH]2)c(Cl)c1 | -3.66%
14 | COc1nccnc1N1CCC2(CCCN(C(C)C)C2=O)C1 (stereo not given) | 2.57%
15 | CC(C)N1CC2(CCCN(c3ccccn3)C2)CCC1=O (stereo not given) | -0.608%
16 | Cc1ccc(CC(=O)N2C[C@@H](CN(C)C)[C@@H](CO)C2)cc1C | -14%
17 | CCc1nc(NC(=O)NCCc2cccc(C)n2)nn1C | 2.48%
18 | OCCN1CCc2[nH]nc(C(c3ccccc3)c3ccccc3)c2C1 | -2.98%
19 | Cc1cccnc1CN1CCC(c2nnc(Cn3cccn3)n2C)CC1 | -11.5%
20 | CCS(=O)(=O)c1ccccc1N1CCC(NC(=O)C2CC2)CC1 | -1.58%
21 | Cn1cc(CCNCc2cc(Cl)c3c(c2)OCCO3)cn1 | -9.69%
22 | Cc1noc(C)c1CC(=O)NCc1ccnc(OCC(F)(F)F)c1 | -7.83%
23 | COc1ccc(C)cc1C(=O)N1CCCC(n2nc(C)nc2C)C1 (stereo not given) | -5.68%
24 | O=C(CCCN1C(=O)CCC1=O)NCC1(c2ccccc2)CCC1 | -17.1%
25 | CC(NC(=O)NCCn1ccnc1)c1ccc2c(c1)OCCCO2 (stereo not given) | -7.27%
26 | CN(Cc1nnc(C2CC2)o1)C1CCCN(c2cccnn2)C1 (stereo not given) | -10.7%
27 | CC(C)(C)c1cc(NC(=O)CN2CCc3cncnc3C2)on1 | -8.78%
28 | CCOCCN1CCN(Cc2cccc(C(=O)N(C)C)c2)CC1C (stereo not given) | 3.57%

Row | Structure (SMILES) | cytotoxicity at 10 µM
29 | O=C(c1ccc2c(c1)OCO2)N1CCCC(n2ccnc2)C1 (stereo not given) | -7.6%
30 | Cc1cnn(CC2CCCN2Cc2noc(C(C)(C)C)n2)c1 (stereo not given) | -10.7%
31 | COc1cccc(S(=O)(=O)NC(=O)CCC2CCCO2)c1 (stereo not given) | -14.7%
32 | COc1ccc(COCC(=O)N2CCCC(n3cncn3)C2)cc1 (stereo not given) | -11.1%
33 | Cc1cnn(CC2CN(Cc3nc(-c4ccco4)no3)CCO2)c1 (stereo not given) | -20.3%
34 | CN(Cc1cn(-c2ccccc2)nn1)C1CCCN(c2cccnn2)C1 (stereo not given) | -20.5%
35 | CC(C)c1n[nH]c(C2CN(Cc3nnc(C4CC4)o3)CCO2)n1 (stereo not given) | -10.1%
36 | NC(=O)CN1CCCN(C(=O)Cc2ccc3ccccc3c2)CC1 | 7.82%
37 | Cc1csc(N2CCCN(C(=O)c3cnns3)CC2)n1 | 5.92%
38 | CCOc1nnc(CNC2CCCN(c3ccc(C)nn3)C2)s1 (stereo not given) | -9.31%
39 | COCc1ccccc1CNCc1c(C)nn(C)c1N(C)C | -8.45%
40 | CCOc1c(CNCCCn2ccnc2)cc(Cl)cc1OC | -3.88%
41 | O=C(C1CCCC1)N1CCCC2(CCN(c3cnccn3)CC2)C1 | 9.53%
42 | O=C(NCC1CC1)[C@@H]1CCO[C@@H]2CCN(Cc3ccsc3)C[C@H]21 | -76.5%
43 | CCc1ncnc2c1CCN(Cc1ccccn1)CC2 | 1.39%
44 | CC(=O)N1[C@H](CN(C)C)C[C@@H]2CN(C(=O)c3cccn3C)CC[C@@H]21 | 2.53%
45 | CC(C)CNC(=O)[C@H]1CCS(=O)(=O)[C@@H]2CN(Cc3ccc(Cl)cc3)C[C@H]12 | -13.9%
46 | CC(C)N(C)Cc1cn2c(n1)CN(C(=O)Cc1ccsc1)CC2 | -11.1%
47 | O=C(NCc1cccnc1)[C@@H]1C[C@@H]2CCN(c3ncc(F)cn3)C[C@@H]2O1 | -72.1%
48 | CCCN1CCc2[nH]nc(C(=O)N3CCNC(=O)C3)c2C1 | 14.9%
49 | CCN1CCC2(CC1)CC(NC(=O)c1ccnnc1)c1ccccc12 (stereo not given) | -6.9%
50 | Cn1nc(Cn2ccnc2)c2c1CN(Cc1ccoc1)C2 | 0.319%
51 | CN1Cc2ccccc2CC2(CCN(CCO)CC2)C1=O | -6.58%
52 | COCC1CN(C(=O)COc2ccccc2C)Cc2ncn(C)c21 (stereo not given) | -2.17%
53 | CNC(=O)C1CCC2(CCNCC2)C1 (stereo not given) | 6.41%
54 | CN1C(=O)CC(c2cnn(C)c2)C12CCN(CC1CCOCC1)CC2 (stereo not given) | -3.19%
55 | CN(C)CCN1CCC2[C@@H]1CCN2Cc1ccc2c(c1)OCO2 (stereo not given in full) | -4.28%
